The source of these data is ChEMBL document CHEMBL5661979, “Pharmacological inhibition of BMK1 suppresses tumor growth through promyelocytic leukemia protein” (Cancer Cell, 2010).

A value given as a limit tells only on which side of the number the result lay.

Holding throughout (type): subcellular
The target of assay [1] is T1, Phosphatidylinositol 5-phosphate 4-kinase type-2 gamma (Homo sapiens) (UniProt Q8TBX8).
T1 sequence (whole entry): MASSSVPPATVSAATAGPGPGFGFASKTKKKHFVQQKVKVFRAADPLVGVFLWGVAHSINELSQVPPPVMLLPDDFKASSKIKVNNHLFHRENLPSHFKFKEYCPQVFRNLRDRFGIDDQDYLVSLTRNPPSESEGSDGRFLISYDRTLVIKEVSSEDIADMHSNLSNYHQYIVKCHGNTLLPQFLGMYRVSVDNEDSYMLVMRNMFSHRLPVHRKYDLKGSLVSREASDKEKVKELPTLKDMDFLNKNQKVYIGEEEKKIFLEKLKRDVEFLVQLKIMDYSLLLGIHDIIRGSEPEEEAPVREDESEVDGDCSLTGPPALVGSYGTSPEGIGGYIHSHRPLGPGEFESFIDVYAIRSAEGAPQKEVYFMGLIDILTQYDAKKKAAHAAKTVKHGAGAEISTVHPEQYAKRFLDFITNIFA
Description: Inhibition of PIP5K2C LIP1 site in human HeLa cells lysate at 10 uM pre incubated for 15 mins followed by ATP acyl phosphate probe addition and measured after 10 mins by LC-MS/MS analysis relative to control. The note with it: time 25.0 min.

Assay [2] deals with Tyrosine-protein kinase ABL (Homo sapiens, UniProt P00519+P42684). Description: Inhibition of ABL1/2 in human HeLa cells lysate at 10 uM pre incubated for 15 mins followed by ATP acyl phosphate probe addition and measured after 10 mins by LC-MS/MS analysis relative to control. The note with it: time 25.0 min. The essentials: (§1)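 HeLa cell lysates (5 mg/mL total protein) were preincubated with inhibitor at 0, 0.8, 2, 10 or 50 μM for 15 min. ATP or ADP acylphosphate probe was then added (5 μM final) for 10 min, and reactions were stopped with urea. Up to four fragment ions per kinase probe-peptide were quantified by targeted MS. % inhibition was taken relative to untreated lysate. Run in duplicate.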

Assay [3] addresses T2, STE20-related kinase adapter protein beta (Homo sapiens) (UniProt Q9C0K7).
T2 sequence (whole entry): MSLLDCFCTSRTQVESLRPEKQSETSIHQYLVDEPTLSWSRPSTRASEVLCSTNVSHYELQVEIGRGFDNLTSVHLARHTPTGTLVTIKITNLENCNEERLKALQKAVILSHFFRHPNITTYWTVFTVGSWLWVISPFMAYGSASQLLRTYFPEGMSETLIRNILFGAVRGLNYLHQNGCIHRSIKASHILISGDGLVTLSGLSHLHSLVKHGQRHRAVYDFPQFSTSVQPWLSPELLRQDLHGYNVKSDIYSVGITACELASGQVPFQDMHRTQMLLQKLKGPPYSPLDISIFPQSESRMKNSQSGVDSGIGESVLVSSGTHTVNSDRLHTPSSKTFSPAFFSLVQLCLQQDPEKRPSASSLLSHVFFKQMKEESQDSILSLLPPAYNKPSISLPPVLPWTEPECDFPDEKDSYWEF
Nature of the assay: Inhibition of ALS2CR2 in human HeLa cells lysate at 10 uM pre incubated for 15 mins followed by ADP acyl phosphate probe addition and measured after 10 mins by LC-MS/MS analysis relative to control. The note with it: time 25.0 min. The essentials: as §1

Assay [4] concerns the target Cyclin-dependent kinase 2 (Homo sapiens, UniProt P24941). Nature of the assay: Inhibition of CDK2 K1 site in human HeLa cells lysate pre incubated for 15 mins followed by ATP acyl phosphate probe addition and measured after 10 mins by LC-MS/MS analysis. The essentials: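 KiNativ profiling in HeLa lysate (5 mg/mL total protein). Lysate incubated 15 min with inhibitor at 50, 10, 2, 0.8 or 0 μM. ATP or ADP acylphosphate probe then added (5 μM final) and reacted 10 min. Reaction stopped with urea and analysed by targeted MS, using up to four fragment ions per kinase peptide-probe conjugate. % inhibition taken against untreated lysate. Run in duplicate.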

Assay [5] has as its target Cyclin-dependent kinase 16 (Homo sapiens, UniProt Q00536). Description: Inhibition of PCTAIRE1 in human HeLa cells lysate pre incubated for 15 mins followed by ADP acyl phosphate probe addition and measured after 10 mins by LC-MS/MS analysis.
In assay [6] the target is T3, Scaffold protein ILK (Homo sapiens) (UniProt Q13418).
T3 sequence (whole entry): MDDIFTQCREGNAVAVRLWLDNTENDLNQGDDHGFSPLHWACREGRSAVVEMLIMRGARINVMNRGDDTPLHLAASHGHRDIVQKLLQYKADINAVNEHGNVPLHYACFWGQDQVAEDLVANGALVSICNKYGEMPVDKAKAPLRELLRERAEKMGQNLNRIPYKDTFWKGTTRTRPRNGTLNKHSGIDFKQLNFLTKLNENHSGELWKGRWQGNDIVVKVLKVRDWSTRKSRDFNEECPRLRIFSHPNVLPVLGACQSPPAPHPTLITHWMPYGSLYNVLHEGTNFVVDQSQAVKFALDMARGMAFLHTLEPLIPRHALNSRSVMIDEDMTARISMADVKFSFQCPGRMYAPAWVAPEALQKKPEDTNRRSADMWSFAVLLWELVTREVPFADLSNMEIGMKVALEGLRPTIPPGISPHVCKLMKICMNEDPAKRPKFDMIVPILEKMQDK
Nature of the assay: Inhibition of ILK in human HeLa cells lysate at 10 uM pre incubated for 15 mins followed by ATP acyl phosphate probe addition and measured after 10 mins by LC-MS/MS analysis relative to control. Conditions: time 25.0 min.

Assay [7] has as its target Phosphatidylinositol 5-phosphate 4-kinase type-2 beta (Homo sapiens) (UniProt P78356). Nature of the assay: Inhibition of PIP5K2B in human HeLa cells lysate at 2 uM pre incubated for 15 mins followed by ATP acyl phosphate probe addition and measured after 10 mins by LC-MS/MS analysis relative to control. Conditions: time 25.0 min.
The target in assay [8] is Ribosomal protein S6 kinase beta-1 (Homo sapiens, UniProt P23443). Nature of the assay: Inhibition of P70S6K in human HeLa cells lysate at 10 uM pre incubated for 15 mins followed by ATP acyl phosphate probe addition and measured after 10 mins by LC-MS/MS analysis relative to control. Conditions: time 25.0 min.
Assay [9] deals with Serine/threonine-protein kinase 16 (Homo sapiens, UniProt O75716). Description: Inhibition of MPSK1 in human HeLa cells lysate at 50 uM pre incubated for 15 mins followed by ATP acyl phosphate probe addition and measured after 10 mins by LC-MS/MS analysis relative to control. The note with it: time 25.0 min.
Serine/threonine-protein kinase 16, sequence (O75716 whole entry): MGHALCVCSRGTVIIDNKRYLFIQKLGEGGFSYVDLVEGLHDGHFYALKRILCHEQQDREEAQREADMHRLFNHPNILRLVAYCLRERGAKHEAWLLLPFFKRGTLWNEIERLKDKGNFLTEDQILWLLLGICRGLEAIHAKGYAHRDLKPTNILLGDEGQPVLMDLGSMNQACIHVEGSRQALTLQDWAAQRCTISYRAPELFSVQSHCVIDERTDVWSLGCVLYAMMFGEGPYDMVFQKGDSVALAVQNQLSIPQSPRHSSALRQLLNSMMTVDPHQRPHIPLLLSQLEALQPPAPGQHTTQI

Ribosomal protein S6 kinase beta-1, sequence (P23443 whole entry, looked up): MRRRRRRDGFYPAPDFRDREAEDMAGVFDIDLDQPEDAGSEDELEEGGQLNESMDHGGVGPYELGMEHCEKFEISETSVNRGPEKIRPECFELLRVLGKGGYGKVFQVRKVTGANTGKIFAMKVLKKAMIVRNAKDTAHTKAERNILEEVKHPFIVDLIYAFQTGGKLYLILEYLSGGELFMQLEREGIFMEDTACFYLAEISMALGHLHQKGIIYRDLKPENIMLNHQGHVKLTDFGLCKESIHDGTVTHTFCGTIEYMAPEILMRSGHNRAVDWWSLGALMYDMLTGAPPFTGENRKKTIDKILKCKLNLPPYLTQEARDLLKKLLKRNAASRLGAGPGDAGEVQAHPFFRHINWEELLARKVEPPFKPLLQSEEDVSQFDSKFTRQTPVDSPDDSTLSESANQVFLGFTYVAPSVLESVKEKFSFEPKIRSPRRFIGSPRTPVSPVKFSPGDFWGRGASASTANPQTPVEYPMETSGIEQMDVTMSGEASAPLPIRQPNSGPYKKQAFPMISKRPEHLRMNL
Tyrosine-protein kinase ABL, sequence (P00519 whole entry, looked up, the tested form may be a part): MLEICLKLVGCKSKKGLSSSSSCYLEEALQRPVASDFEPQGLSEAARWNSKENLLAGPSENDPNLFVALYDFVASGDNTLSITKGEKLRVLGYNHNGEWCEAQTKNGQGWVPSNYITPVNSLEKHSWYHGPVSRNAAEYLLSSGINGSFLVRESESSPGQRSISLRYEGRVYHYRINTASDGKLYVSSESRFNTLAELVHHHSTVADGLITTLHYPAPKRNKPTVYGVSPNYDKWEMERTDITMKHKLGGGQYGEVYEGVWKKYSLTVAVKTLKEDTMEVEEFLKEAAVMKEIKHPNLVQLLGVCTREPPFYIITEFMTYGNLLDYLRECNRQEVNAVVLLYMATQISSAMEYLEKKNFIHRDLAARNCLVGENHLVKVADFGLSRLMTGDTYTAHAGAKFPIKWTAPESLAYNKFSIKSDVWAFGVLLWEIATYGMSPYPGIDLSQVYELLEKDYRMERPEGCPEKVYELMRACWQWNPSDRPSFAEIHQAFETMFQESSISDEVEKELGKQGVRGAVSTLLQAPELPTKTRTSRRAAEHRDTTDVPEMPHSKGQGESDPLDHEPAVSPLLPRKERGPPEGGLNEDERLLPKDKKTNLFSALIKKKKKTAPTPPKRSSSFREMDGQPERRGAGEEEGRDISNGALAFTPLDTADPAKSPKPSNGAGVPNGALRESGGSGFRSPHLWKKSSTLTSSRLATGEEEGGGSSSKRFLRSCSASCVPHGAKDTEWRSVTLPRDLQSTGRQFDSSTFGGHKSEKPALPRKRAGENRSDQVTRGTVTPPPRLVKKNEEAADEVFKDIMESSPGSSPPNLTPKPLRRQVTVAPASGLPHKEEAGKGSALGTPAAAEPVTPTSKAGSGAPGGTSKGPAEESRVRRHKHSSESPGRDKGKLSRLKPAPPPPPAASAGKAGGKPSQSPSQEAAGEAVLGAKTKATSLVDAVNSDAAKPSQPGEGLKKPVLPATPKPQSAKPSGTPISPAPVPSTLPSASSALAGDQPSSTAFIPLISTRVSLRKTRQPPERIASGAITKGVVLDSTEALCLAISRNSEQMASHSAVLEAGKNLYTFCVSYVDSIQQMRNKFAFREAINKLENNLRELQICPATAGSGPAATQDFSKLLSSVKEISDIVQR
Tyrosine-protein kinase ABL, sequence (P42684 whole entry, looked up, the tested form may be a part): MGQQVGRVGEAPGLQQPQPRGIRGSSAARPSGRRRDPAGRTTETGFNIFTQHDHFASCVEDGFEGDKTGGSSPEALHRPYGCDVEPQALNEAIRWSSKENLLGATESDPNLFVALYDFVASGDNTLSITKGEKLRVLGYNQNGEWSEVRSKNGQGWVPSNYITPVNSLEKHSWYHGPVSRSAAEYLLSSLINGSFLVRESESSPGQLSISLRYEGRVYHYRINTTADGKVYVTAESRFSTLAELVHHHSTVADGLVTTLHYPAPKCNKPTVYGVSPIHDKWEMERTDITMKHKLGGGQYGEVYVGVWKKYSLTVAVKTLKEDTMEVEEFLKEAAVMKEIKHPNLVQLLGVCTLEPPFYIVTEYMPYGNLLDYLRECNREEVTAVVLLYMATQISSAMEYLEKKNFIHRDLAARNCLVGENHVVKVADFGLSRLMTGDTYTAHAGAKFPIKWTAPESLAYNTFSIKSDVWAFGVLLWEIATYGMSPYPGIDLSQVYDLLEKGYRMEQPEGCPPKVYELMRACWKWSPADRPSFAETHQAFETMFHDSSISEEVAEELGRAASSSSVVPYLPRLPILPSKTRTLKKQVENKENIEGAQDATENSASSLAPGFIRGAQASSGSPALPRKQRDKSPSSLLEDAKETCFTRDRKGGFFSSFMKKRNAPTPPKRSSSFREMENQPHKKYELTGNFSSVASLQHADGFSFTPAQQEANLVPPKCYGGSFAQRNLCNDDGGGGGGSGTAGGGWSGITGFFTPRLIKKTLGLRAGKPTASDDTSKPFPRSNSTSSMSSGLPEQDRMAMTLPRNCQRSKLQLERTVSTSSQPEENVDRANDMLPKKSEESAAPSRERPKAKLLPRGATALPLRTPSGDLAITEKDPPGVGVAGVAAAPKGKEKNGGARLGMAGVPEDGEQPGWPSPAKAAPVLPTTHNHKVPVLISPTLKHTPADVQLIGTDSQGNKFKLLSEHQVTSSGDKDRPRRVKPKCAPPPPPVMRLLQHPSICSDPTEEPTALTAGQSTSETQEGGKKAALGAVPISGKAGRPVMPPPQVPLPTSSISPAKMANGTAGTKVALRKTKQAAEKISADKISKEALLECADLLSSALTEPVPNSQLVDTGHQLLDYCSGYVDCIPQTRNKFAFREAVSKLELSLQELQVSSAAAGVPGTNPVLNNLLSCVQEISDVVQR
Phosphatidylinositol 5-phosphate 4-kinase type-2 beta (Homo sapiens), sequence (P78356 whole entry): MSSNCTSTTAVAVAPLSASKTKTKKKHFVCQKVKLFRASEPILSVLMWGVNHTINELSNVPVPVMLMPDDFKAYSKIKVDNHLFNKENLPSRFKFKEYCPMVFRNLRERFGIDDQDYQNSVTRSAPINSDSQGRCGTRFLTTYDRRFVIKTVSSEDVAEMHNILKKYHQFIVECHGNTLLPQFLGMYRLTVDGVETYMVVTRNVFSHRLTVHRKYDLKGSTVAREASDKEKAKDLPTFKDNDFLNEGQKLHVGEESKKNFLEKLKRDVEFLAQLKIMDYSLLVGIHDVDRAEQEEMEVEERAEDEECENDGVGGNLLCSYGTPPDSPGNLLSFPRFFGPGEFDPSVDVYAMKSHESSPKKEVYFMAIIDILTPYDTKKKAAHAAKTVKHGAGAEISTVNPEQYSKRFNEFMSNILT
Cyclin-dependent kinase 16, sequence (Q00536 whole entry): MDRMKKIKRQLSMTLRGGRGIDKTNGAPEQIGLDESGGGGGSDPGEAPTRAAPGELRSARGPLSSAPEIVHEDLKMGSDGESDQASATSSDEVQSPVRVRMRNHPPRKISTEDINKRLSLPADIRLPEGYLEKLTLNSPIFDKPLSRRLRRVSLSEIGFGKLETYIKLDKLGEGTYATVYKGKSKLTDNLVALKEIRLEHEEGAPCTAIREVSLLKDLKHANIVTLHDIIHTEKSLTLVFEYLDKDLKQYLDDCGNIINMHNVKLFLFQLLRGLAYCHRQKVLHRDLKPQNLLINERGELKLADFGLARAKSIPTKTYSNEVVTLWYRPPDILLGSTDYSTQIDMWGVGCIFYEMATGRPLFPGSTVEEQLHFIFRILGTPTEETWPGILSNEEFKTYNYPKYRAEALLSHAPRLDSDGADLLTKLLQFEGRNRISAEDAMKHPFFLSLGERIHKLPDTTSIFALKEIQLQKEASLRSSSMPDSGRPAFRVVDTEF

Turning to `CCOc1cc(N2CCC(O)CC2)ccc1Nc1ncc2c(n1)N(C)c1ccccc1C(=O)N2C`, the inhibition is -1.3% in assay [1]; 1.7% in assay [2]; -9.5% in assay [3]; 13.3% in assay [6]; -2.7% in assay [7]; -9.6% in assay [8]. For the same compound, the inhibition in assay [9] was -8.9%. The IC50 in assay [4] and in assay [5] was > 50 µM throughout.

Usually inhibition stands for the change of the read-out against control, counted positive when it falls. The term IC50 denotes the midpoint of a concentration-inhibition curve. A lower IC50 goes with higher potency.
